Records with an inconclusive call do not appear.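 How the source made its calls, unless noted: active means viability at or below 27.92% in each of two runs, the all-compound median minus 4 SD; inconclusive means no clear call, values can overlap the other calls; inactive means the rest.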
Experiments:
[1] = S. cerevisiae growth inhibition in permissive medium (OD615), pilot counter-assay for S. cerevisiae lifespan shortening project, permissive growth control (AID 705;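 active means growth inhibition above 25% in both replicates, a cutoff set 3 SD above the mean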); details: OD615, 24 h, at 10 µM, active compounds read high
How it was run: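 Timing: 24 h exposure, 30 °C / Material: Saccharomyces cerevisiae strain carrying genetically modified DeaD replicative-lifespan system / Signal: OD at 615 nm / Compound: 10 µM single dose, 0.25% DMSO / Medium: SC raffinose/galactose permissive medium / Evaluation: reduction in yeast growth (OD615)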

[2] = S. cerevisiae growth inhibition in restrictive medium, OD615, pilot screen, restrictive growth control, yeast lifespan reduction project (AID 706;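 active means growth inhibition above a set limit, 3 SD over mean compound inhibition, in both replicates, cut at about 43% in these data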;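 further: modified DeaD lifespan yeast strain shifted to restrictive glucose medium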); details: OD615, 48 h, at 10 µM, active compounds read high
How it was run: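 System: Engineered S. cerevisiae DeaD strain | Detection: OD615 | Buffer or medium: CSMM-D glucose medium | Doses: 10 µM compound, 0.25% DMSO | Timing: 4 h pre-growth plus 48 h compound exposure, 30 °C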

[3] = doxorubicin toxicity protection in MRP-1 cells – H69AR cells, CellTiter-Glo, duplicate, MRP-1 activator project, pilot screen (AID 807;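 active means viability increase at or above a cutoff of the median across tested compounds plus 3 SD, cut at about 8.5% in these data, passing the limit was not always enough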;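 further: compound pretreatment 18-22 h then 72 h combined with doxorubicin; 0% = doxorubicin alone and 100% = vehicle without doxorubicin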); details: H69AR viability with doxorubicin, CellTiter-Glo luminescence; at 10 µM; active compounds read high
[4] = viability of HCT116 without oncogenic beta-catenin – human colon tumor cells, pilot screen (AID 823;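 active means cell viability at or below a set limit in both duplicate runs, the limit being the all-compound median minus 4 SD, cut at about 23% in these data, passing the limit was not always enough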;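 further: 0% = wells killed by 20 µM Hyamine and 100% = untreated DMSO cell wells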); details: HCT116 beta-catenin knockout viability, CellTiter-Glo, 60 h; at 10 µM; active compounds read low
[5] = viability of PTEN-null HCT116 cells – cell-based, HCT116 clonal line, CellTiter-Glo, pilot screen (AID 824); details: HCT116 PTEN-deleted viability, 60 h, at 10 µM, active compounds read low;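 further: 0% = 20 µM Hyamine control and 100% = vehicle cell control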
[6] = RAM pathway blockade in budding yeast – dse1pr::URA3 reporter, 5-FOA selection, pilot screen (AID 869;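 active means inhibition over a set limit, the all-compound mean plus 3 SD, in both replicate runs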;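 further: 0% = DMSO wells with no growth and 100% = 10 µM 1-NA-PP1 with full growth; RAM network block rescues cells from 5-FOA so hits raise OD615 growth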); details: S. cerevisiae dse1pr::URA3 5-FOA growth, OD615, 2 d; at 10 µM; active compounds read high; strain carries analog-sensitive mutant Cbk1 kinase
[7] = RAM signaling pathway blockade in yeast – S. cerevisiae, Pdr1DBD-CYC8 efflux-inhibited sensitized strain, primary screen (AID 1298;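 active means RAM network inhibition above 8.4% in each of two replicates, 3 SD over the compound average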;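 further: 0% = DMSO untreated cells without growth and 100% = 10 µM 1-NA-PP1 full growth; higher means more yeast growth rescued from 5-FOA killing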); details: S. cerevisiae cbk1-as DSE1-URA3 strain, 5-FOA growth OD615, 2 d; at 50 µM; active compounds read high

COc1ccc2oc(-c3ccccc3)c(C(=O)N3CCOCC3)c2c1
inactive: growth inhibition [1] 2.58% | growth inhibition [2] -8.54% | viability increase [3] -3.95% | viability [4] 94.3% | viability [5] 90% | inhibition [6] 1.52% | RAM network inhibition [7] 5.28%

COc1ccc(-c2nnc(NC(=O)C(C)C)s2)c(OC)c1
inactive: growth inhibition [1] -18.6% | growth inhibition [2] -10.3% | viability increase [3] -2.16% | viability [4] 96% | viability [5] 88.8% | inhibition [6] 4.28% | RAM network inhibition [7] 9.53%

CCOC(=O)CC(=O)Nc1ccc(C(=O)OCC)cc1
inactive: growth inhibition [1] 4.17% | growth inhibition [2] 7.02% | viability increase [3] 1.09% | viability [4] 101% | viability [5] 105% | inhibition [6] 1.54% | RAM network inhibition [7] 4.84%

O=C(O)Cc1ccc(NC(=O)C2CC=CCC2C(=O)O)cc1 (stereo not drawn)
inactive: growth inhibition [1] -7.36% | growth inhibition [2] 1.55% | viability increase [3] 1.02% | viability [4] 102% | viability [5] 104% | inhibition [6] 3.26% | RAM network inhibition [7] 8.93%

c1ccc2c(c1)nc(NCC1CCCO1)c1nnnn12 (stereo not drawn)
inactive: growth inhibition [1] -4.03% | growth inhibition [2] 4.6% | viability increase [3] -3.64% | viability [4] 101% | viability [5] 97.6% | inhibition [6] 1.34% | RAM network inhibition [7] 2.87%

Cc1cc2cc(CNS(=O)(=O)c3ccccc3)ccc2n1C
inactive: growth inhibition [1] -4.47% | growth inhibition [2] 3.34% | viability increase [3] -1.48% | viability [4] 85.2% | viability [5] 86.2% | inhibition [6] 0.71% | RAM network inhibition [7] 2.49%

COc1ccccc1NC(=O)c1ccc(S(=O)(=O)N(C)C)cc1
inactive: growth inhibition [1] 0.34% | growth inhibition [2] 6.62% | viability increase [3] -0.55% | viability [4] 108% | viability [5] 105% | inhibition [6] 2.33% | RAM network inhibition [7] -1.21%

COC(=O)C1=C(C)NC(=O)NC1C1CC=CCC1 (stereo not drawn)
inactive: growth inhibition [1] -13.7% | growth inhibition [2] -8.8% | viability increase [3] 0.06% | viability [4] 96.2% | viability [5] 95.5% | inhibition [6] 3.1% | RAM network inhibition [7] 6.9%

CC(=O)c1ccc(OCC(O)CN2C(C)(C)CC(O)CC2(C)C)cc1 (stereo not drawn)
inactive: growth inhibition [1] -16.9% | growth inhibition [2] -12.3% | viability increase [3] 1.37% | viability [4] 105% | viability [5] 96.8% | inhibition [6] 1.66% | RAM network inhibition [7] 7.12%

CCc1nccn1S(=O)(=O)c1ccc(OC)c(OC)c1
inactive: growth inhibition [1] -17.4% | growth inhibition [2] -10% | viability increase [3] -0.29% | viability [4] 100% | viability [5] 93.3% | inhibition [6] 1.67% | RAM network inhibition [7] 0.47%

Cn1c(=O)[nH]c(=O)c2c1nc(N1CCC(Cc3ccccc3)CC1)n2Cc1ccccc1
inactive: growth inhibition [1] -19.2% | growth inhibition [2] -10.1% | viability increase [3] -6.11% | viability [4] 82.8% | viability [5] 69.5% | inhibition [6] 2.9% | RAM network inhibition [7] 3.08%

CCOc1ccc(N(CC(=O)N2CC=C(c3ccccc3)CC2)S(=O)(=O)c2c(C)noc2C)cc1
inactive: growth inhibition [1] -3.46% | growth inhibition [2] -23.9% | viability increase [3] -3.95% | viability [4] 71.1% | viability [5] 64.9% | inhibition [6] 1.11% | RAM network inhibition [7] 0.32%

O=C(CN1C2=NCCCN2c2ccccc21)c1cccs1
inactive: growth inhibition [1] 1.83% | growth inhibition [2] -10.1% | viability increase [3] -3.27% | viability [4] 95.7% | viability [5] 92.1% | inhibition [6] 0.695% | RAM network inhibition [7] 4.72%

COc1cccc(NC2=CC(=O)CC(C)(C)C2)c1
inactive: growth inhibition [1] 4.23% | growth inhibition [2] 0.02% | viability increase [3] -0.06% | viability [4] 95% | viability [5] 99.2% | inhibition [6] 0.5% | RAM network inhibition [7] 1.95%

— PubChem BioAssay
